Columns and labels:
[1] = test system: Rattus norvegicus; experiment: In vivo deiodination in 1 hour after administration of compound; format: functional
In short: (§1)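 In immature female Fischer rats given 3 μCi (111 kBq) of 125I-steroid iv, deiodination was estimated from thyroid PDK at 1, 2 or 5 h, or at 2 h with 60 μg co-injected estradiol. Thyroid uptake after [125I]NaI injection at the same time interval was taken as 100%.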

[2] = test system: Rattus norvegicus; experiment: In vivo deiodination in 2 hour after administration of compound; format: functional; in short: as §1
[3] = test system: Rattus norvegicus; experiment: In vivo deiodination in 2 hour after administration of compound in presence of 60 microg of estradiol; format: functional; in short: as §1
[4] = test system: Rattus norvegicus; experiment: In vivo deiodination in 5 hr after administration of compound; format: functional; in short: as §1
[5] = test system: Rattus norvegicus; experiment: Mean uptake in adrenals 1 hr after intravenous injection of 3 microCi (111 kBq) of the compound; format: functional, Adrenal gland
In short: (§2)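 Immature female Fischer rats (24 days old, 55-60 g) had free access to food and water. They were warmed under an infrared lamp, then given 200 μL HPLC-purified 125I-labeled steroid (3 μCi, 111 kBq) in saline with 9% ethanol and 1% Tween 80 via the lateral tail vein. Where stated, 60 μg unlabeled estradiol was co-injected. Rats were killed at 1, 2 or 5 h. Tissues were KCl-washed, blotted, weighed and gamma-counted against a reference of the injectate. Results are PDK (% dose × kg/g), mean and SD of three rats.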

[6] = test system: Rattus norvegicus; experiment: Mean uptake in adrenals 2 hr after intravenous injection of 3 microCi (111 kBq); format: functional, Adrenal gland; in short: as §2
[7] = species on record: Rattus norvegicus; experiment: Effect of Co-injection with estradiol on the uterus to blood ratio (Co-injected with 60 microg of estradiol (E2)); format: functional
In short: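 Immature female Fischer rats (24 days, 55-60 g) received 3 μCi (111 kBq) 125I-labelled steroid iv via the lateral tail vein, in 200 μL 9% ethanol-saline with 1% Tween 80, co-injected with 60 μg unlabelled estradiol. Killed at 2 h. Uterus and blood were KCl-washed and gamma-counted as PDK. Ratio is the mean of three rats; % change is versus tracer-only animals.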

[8] = test system: Rattus norvegicus; experiment: Mean uptake in uterus 2 hr after intravenous injection of 3 microCi (111 kBq); format: functional
In short: (§3)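 Immature female Fischer rats (24 days old, 55-60 g), food and water free. 3 μCi (111 kBq) HPLC-purified 125I-labeled steroid given iv via lateral tail vein in 200 μL saline containing 9% ethanol and 1% Tween 80; receptor-saturation group co-injected with 60 μg unlabeled estradiol. Sacrificed at set times; uterus washed with 0.154 M KCl, blotted, weighed, gamma counted against injected reference; expressed as PDK (% dose × kg/g), mean of three rats.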

[9] = test system: Rattus norvegicus; experiment: Mean uptake in uterus 2 hr after intravenous injection of 3 uM Ci (111 kBq) in presence of 60 ug coinjected estradiol; format: functional; in short: as §3
[10] = test system: Rattus norvegicus; experiment: Mean uptake in uterus 1 hr after intravenous injection of 3 microCi (111 kBq) of the compound; format: functional; in short: as §2
[11] = test system: Rattus norvegicus; experiment: Mean uptake in uterus 5 hr after intravenous injection of 3 microCi (111 kBq); format: functional; in short: as §3
[12] = test system: Rattus norvegicus; experiment: Mean uptake in blood 5 hr after intravenous injection of 3 microCi (111 kBq); format: functional; in short: as §2
[13] = test system: Rattus norvegicus; experiment: Mean uptake in adrenals 2 hr after intravenous injection of 3 microCi (111 kBq) in presence of 60 ug coinjected estradiol; format: functional, Adrenal gland; in short: as §2
[14] = test system: Rattus norvegicus; experiment: Mean uptake in adrenals 5 hr after intravenous injection of 3 microCi (111 kBq); format: functional, Adrenal gland; in short: as §2
[15] = test system: Rattus norvegicus; experiment: Mean uptake in blood 1 hr after intravenous injection of 3 microCi (111 kBq) of the compound; format: functional; in short: as §2
[16] = test system: Rattus norvegicus; experiment: Mean uptake in blood 2 hr after intravenous injection of 3 microCi (111 kBq); format: functional; in short: as §2
[17] = test system: Rattus norvegicus; experiment: Mean uptake in blood 2 hr after intravenous injection of 3 microCi (111 kBq) in presence of 60 ug coinjected estradiol; format: functional; in short: as §2
[18] = test system: Rattus norvegicus; experiment: Mean uptake in brain 1 hr after intravenous injection of 3 microCi (111 kBq) of the compound; format: functional; in short: as §2
[19] = test system: Rattus norvegicus; experiment: Mean uptake in brain 2 hr after intravenous injection of 3 microCi (111 kBq); format: functional; in short: as §2
[20] = test system: Rattus norvegicus; experiment: Mean uptake in brain 2 hr after intravenous injection of 3 uM Ci (111 kBq) in presence of 60 ug coinjected estradiol; format: functional; in short: as §2
[21] = test system: Rattus norvegicus; experiment: Mean uptake in kidneys 1 hr after intravenous injection of 3 microCi (111 kBq) of the compound; format: functional; in short: as §2
[22] = test system: Rattus norvegicus; experiment: Mean uptake in kidneys 2 hr after intravenous injection of 3 microCi (111 kBq); format: functional; in short: as §2
[23] = test system: Rattus norvegicus; experiment: Mean uptake in kidneys 2 hr after intravenous injection of 3 microCi (111 kBq) in presence of 60 ug coinjected estradiol; format: functional, Kidney; in short: as §2
[24] = test system: Rattus norvegicus; experiment: Mean uptake in kidneys 5 hr after intravenous injection of 3 microCi (111 kBq); format: functional; in short: as §2
[25] = test system: Rattus norvegicus; experiment: Mean uptake in liver 2 hr after intravenous injection of 3 microCi (111 kBq); format: functional; in short: as §2
[26] = test system: Rattus norvegicus; experiment: Mean uptake in ovaries 2 hr after intravenous injection of 3 uM Ci (111 kBq) in presence of 60 ug coinjected estradiol; format: functional, Female gonad; in short: as §2
[27] = test system: Rattus norvegicus; experiment: Mean uptake in ovaries 5 hr after intravenous injection of 3 microCi (111 kBq); format: functional, Female gonad; in short: as §2
[28] = test system: Rattus norvegicus; experiment: Mean uptake in spleen 1 hr after intravenous injection of 3 microCi (111 kBq) of the compound; format: functional; in short: as §2
[29] = test system: Rattus norvegicus; experiment: Mean uptake in spleen 2 hr after intravenous injection of 3 uM Ci (111 kBq); format: functional; in short: as §2
[30] = test system: Rattus norvegicus; experiment: Mean uptake in spleen 2 hr after intravenous injection of 3 uM Ci (111 kBq) in presence of 60 ug coinjected estradiol; format: functional; in short: as §2
[31] = test system: Rattus norvegicus; experiment: Mean uptake in spleen 5 hr after intravenous injection of 3 microCi (111 kBq); format: functional; in short: as §2
[32] = test system: Rattus norvegicus; experiment: Mean uptake in thyroid 2 hr after intravenous injection of 3 microCi (111 kBq); format: functional, Thyroid gland; in short: as §2
[33] = test system: Rattus norvegicus; experiment: Mean uptake in thyroid 2 hr after intravenous injection of 3 microCi (111 kBq) in presence of 60 ug coinjected estradiol; format: functional, Thyroid gland; in short: as §2
[34] = test system: Rattus norvegicus; experiment: Mean uptake in thyroid 1 hr after intravenous injection of 3 microCi (111 kBq) of the compound; format: functional, Thyroid gland; in short: as §2
[35] = test system: Rattus norvegicus; experiment: Mean uptake in liver 2 hr after intravenous injection of 3 microCi (111 kBq) in presence of 60 ug coinjected estradiol; format: functional; in short: as §2
[36] = test system: Rattus norvegicus; experiment: Mean uptake in liver 5 hr after intravenous injection of 3 microCi (111 kBq); format: functional; in short: as §2
[37] = test system: Rattus norvegicus; experiment: Mean uptake in lungs 1 hr after intravenous injection of 3 microCi (111 kBq) of the compound; format: functional; in short: as §2
[38] = test system: Rattus norvegicus; experiment: Mean uptake in lungs 2 hr after intravenous injection of 3 microCi (111 kBq); format: functional; in short: as §2
[39] = test system: Rattus norvegicus; experiment: Mean uptake in lungs 2 hr after intravenous injection of 3 microCi (111 kBq) in presence of 60 ug coinjected estradiol; format: functional; in short: as §2
[40] = test system: Rattus norvegicus; experiment: Mean uptake in lungs 5 hr after intravenous injection of 3 microCi (111 kBq); format: functional; in short: as §2
[41] = test system: Rattus norvegicus; experiment: Mean uptake in muscle 1 hr after intravenous injection of 3 microCi (111 kBq) of the compound; format: functional, Muscle tissue; in short: as §2
[42] = test system: Rattus norvegicus; experiment: Mean uptake in muscle 2 hr after intravenous injection of 3 microCi (111 kBq); format: functional, Muscle tissue; in short: as §2
[43] = test system: Rattus norvegicus; experiment: Mean uptake in muscles 5 hr after intravenous injection of 3 microCi (111 kBq); format: functional, Muscle tissue; in short: as §2
[44] = test system: Rattus norvegicus; experiment: Mean uptake in ovaries 1 hr after intravenous injection of 3 microCi (111 kBq) of the compound; format: functional, Female gonad; in short: as §2
[45] = test system: Rattus norvegicus; experiment: Mean uptake in ovaries 2 hr after intravenous injection of 3 microCi (111 kBq); format: functional, Female gonad; in short: as §2
[46] = test system: Rattus norvegicus; experiment: Mean uptake in liver 1 hr after intravenous injection of 3 microCi (111 kBq) of the compound; format: functional; in short: as §2

C[C@]12CC[C@@H]3c4ccc(O)cc4CC[C@H]3[C@@H]1CC[C@@]2(O)/C=C\[125I]
Deiodination [1]: 3.8%
Deiodination [2]: 2.8%
Deiodination [3]: 3.7%
Deiodination [4]: 17%
PDK [5]: 154
PDK [6]: 67
Change [7]: -78%
Uterus to blood ratio [7]: 3
PDK [8]: 166
PDK [9]: 41
PDK [10]: 228
PDK [11]: 106
PDK [12]: 17
PDK [13]: 77
PDK [14]: 23
PDK [15]: 16
PDK [16]: 12
PDK [17]: 14
PDK [18]: 34
PDK [19]: 11
PDK [20]: 14
PDK [21]: 58
PDK [22]: 32
PDK [23]: 29
PDK [24]: 20
PDK [25]: 84
PDK [26]: 36
PDK [27]: 50
PDK [28]: 19
PDK [29]: 11
PDK [30]: 10
PDK [31]: 9
PDK [32]: 3718
PDK [33]: 4975
PDK [34]: 2547
PDK [35]: 83
PDK [36]: 57
PDK [37]: 44
PDK [38]: 25
PDK [39]: 26
PDK [40]: 18
PDK [41]: 24
PDK [42]: 10
PDK [43]: 5
PDK [44]: 116
PDK [45]: 85
PDK [46]: 148

Source: ChEMBL document CHEMBL1123977, “Synthesis, receptor binding, and tissue distribution of (17 alpha,20E)- and (17 alpha,20Z)-21-[125I]iodo-19-norpregna-1,3,5(10), 20-tetraene-3,17-diol ” (1988)
